# Experimental data as given in publication PMC9563295 (Journal of the American Chemical Society, 2022).
# Numbered stars: 1 amine (or outer) side, 2 acyl side, 3 side chain; on linkers, the order of the positions; unused ones are H or OH. Bridge positions count the residues as written; N and C are the ends. Square brackets hold non-standard residues; d marks the D form. Peptide text beside a SMILES is read from it. ξ: configuration not given here. ξβ3hPhg = O=C(CC(N[*:1])c1ccccc1)[*:2]; ξPhg = NC(C(=O)O)c1ccccc1; βAla = NCCC(=O)O
# Target: hEGFR (Homo sapiens, UniProt P00533)
# Assay: Binding kinetics analysis by surface plasmon resonance
# Conditions: KD compared with 2D and 18D
# Chain of hEGFR (P00533 25-1210): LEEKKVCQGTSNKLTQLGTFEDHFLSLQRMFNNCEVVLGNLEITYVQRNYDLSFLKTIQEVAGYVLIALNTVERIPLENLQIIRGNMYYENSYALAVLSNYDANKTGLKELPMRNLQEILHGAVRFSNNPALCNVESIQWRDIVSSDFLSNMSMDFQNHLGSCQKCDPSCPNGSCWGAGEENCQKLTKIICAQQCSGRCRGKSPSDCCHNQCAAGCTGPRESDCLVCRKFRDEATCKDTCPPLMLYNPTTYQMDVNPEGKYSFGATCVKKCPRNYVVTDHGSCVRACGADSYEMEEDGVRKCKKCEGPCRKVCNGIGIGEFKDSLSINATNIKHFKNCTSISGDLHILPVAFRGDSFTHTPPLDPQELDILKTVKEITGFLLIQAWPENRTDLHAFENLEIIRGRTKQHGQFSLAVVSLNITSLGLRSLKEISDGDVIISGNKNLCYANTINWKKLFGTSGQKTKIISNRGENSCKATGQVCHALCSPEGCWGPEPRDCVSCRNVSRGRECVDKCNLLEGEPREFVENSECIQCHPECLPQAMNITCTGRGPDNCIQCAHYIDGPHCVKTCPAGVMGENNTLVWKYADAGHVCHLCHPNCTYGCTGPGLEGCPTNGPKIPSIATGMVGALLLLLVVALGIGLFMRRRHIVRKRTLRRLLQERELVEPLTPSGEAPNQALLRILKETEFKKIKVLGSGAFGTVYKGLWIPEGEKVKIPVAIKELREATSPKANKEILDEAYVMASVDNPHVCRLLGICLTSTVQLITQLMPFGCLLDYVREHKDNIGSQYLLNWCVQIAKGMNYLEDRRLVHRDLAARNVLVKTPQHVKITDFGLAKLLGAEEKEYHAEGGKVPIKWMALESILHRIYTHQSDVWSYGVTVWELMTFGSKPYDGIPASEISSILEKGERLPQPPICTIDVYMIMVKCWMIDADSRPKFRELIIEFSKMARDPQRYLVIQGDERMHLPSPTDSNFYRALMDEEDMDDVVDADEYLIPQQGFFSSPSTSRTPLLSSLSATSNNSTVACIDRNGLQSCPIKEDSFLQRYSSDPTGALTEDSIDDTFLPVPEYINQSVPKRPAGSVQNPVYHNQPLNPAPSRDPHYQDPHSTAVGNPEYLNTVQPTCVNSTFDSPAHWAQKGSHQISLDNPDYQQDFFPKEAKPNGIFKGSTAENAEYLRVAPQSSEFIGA
row,fold stronger binding affinity in comparison with 2D and 18D,Compound
1,approximately 10 fold,CC(C)[C@@H]1NC(=O)[C@H](CCCNC(=N)N)NC(=O)[C@H](Cc2ccc(O)cc2)NC(=O)[C@H](C(C)C)NC(=O)[C@H](C(C)C)NC(=O)[C@H](CCCNC(=N)N)NC(=O)[C@H](CC(=O)O)NC(=O)[C@H](CC(=O)O)NC(=O)CCNC(=O)[C@H](Cc2ccc(O)cc2)NC(=O)[C@H](Cc2ccc(O)cc2)NC(=O)[C@H](Cc2ccccc2)NC(=O)[C@@H](Cc2ccc(O)cc2)NC(=O)CSC[C@@H](C(=O)NCC(N)=O)NC(=O)CC(c2ccccc2)NC1=O (stereo partly drawn) [D4β] ({CH2CO}-[dY]FYY[βAla]DDRVVYRV[ξβ3hPhg]CG-NH2; thioether N-15)
2,approximately 10 fold,"CC(C)C[C@@H]1NC(=O)CC(c2ccccc2)NC(=O)[C@H](CC(C)C)NC(=O)[C@H](Cc2ccc(O)cc2)NC(=O)CSC[C@@H](C(=O)NCC(N)=O)NC(=O)[C@H](Cc2ccc(O)cc2)NC(=O)[C@H](CC(C)C)NC(=O)[C@H](Cc2ccc(O)cc2)NC(=O)[C@H](CCCNC(=N)N)NC(=O)[C@H](CC(N)=O)NC(=O)[C@@H]2CCCN2C(=O)CC(c2ccccc2)NC(=O)[C@H](CCCNC(=N)N)NC(=O)[C@H](CCCNC(=N)N)NC(=O)CC(c2ccccc2)NC(=O)[C@H](Cc2ccc(O)cc2)NC1=O (stereo partly drawn) [L2β, ^AcYL^βXLY^βXRR^βXPNRYLYCG-NH2] ({CH2CO}-YL[ξβ3hPhg]LY[ξβ3hPhg]RR[ξβ3hPhg]PNRYLYCG-NH2; thioether N-16)"

# Target: hEGF–hEGFR interaction (Homo sapiens, UniProt P00533)
# Assay: hEGFR inhibition assay using AlphaLISA
# Format: biochemical
# Conditions: not given
# Chain of hEGF–hEGFR interaction (P00533 25-645 limits assumed): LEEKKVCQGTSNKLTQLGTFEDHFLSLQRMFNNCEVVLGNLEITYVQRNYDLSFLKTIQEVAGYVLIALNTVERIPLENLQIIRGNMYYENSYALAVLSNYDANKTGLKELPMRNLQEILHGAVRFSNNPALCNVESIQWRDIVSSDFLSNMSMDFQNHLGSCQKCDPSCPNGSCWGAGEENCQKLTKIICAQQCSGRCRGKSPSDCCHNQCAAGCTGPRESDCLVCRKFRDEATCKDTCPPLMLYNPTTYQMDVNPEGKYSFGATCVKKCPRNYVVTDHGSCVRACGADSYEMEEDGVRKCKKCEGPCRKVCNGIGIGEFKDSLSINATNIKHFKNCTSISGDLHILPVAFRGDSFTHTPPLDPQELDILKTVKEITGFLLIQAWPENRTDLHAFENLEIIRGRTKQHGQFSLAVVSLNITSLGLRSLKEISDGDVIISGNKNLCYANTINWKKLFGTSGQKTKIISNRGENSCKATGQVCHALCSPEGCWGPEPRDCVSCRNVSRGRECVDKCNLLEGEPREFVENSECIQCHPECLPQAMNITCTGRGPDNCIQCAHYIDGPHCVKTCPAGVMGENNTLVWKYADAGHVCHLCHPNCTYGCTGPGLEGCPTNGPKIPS
row,PPI inhibitory activity against hEGF–hEGFR interaction (in words),Compound
1,no inhibitory activity,"CC(C)C[C@H](NC(=O)CNC(=O)[C@H](CCCNC(=N)N)NC(=O)CC(NC(=O)[C@@H]1CSCC(=O)N[C@H](Cc2ccc(O)cc2)C(=O)N[C@@H](C(C)C)C(=O)N[C@@H](Cc2ccc(O)cc2)C(=O)N1)c1ccccc1)C(=O)N[C@@H](CC(=O)O)C(=O)N1CCC[C@H]1C(=O)N[C@@H](CCCNC(=N)N)C(=O)N[C@@H](CC(C)C)C(=O)N[C@@H](CO)C(=O)N[C@@H](CCCNC(=N)N)C(=O)N[C@@H](Cc1ccccc1)C(=O)N[C@@H](CO)C(=O)NCC(N)=O (stereo partly drawn) [D2β, ^AcyVYC^βXRGLDPRLSRFSG-NH2] ({CH2CO}-[dY]VYC[ξβ3hPhg]RGLDPRLSRFSG-NH2; thioether N-4)"
2,complete loss of the activity,CC(C)[C@@H]1NC(=O)[C@H](CCCNC(=N)N)NC(=O)[C@H](Cc2ccc(O)cc2)NC(=O)[C@H](C(C)C)NC(=O)[C@H](C(C)C)NC(=O)[C@H](CCCNC(=N)N)NC(=O)[C@H](CC(=O)O)NC(=O)[C@H](CC(=O)O)NC(=O)[C@H](C)NC(=O)[C@H](Cc2ccc(O)cc2)NC(=O)[C@H](Cc2ccc(O)cc2)NC(=O)[C@H](Cc2ccccc2)NC(=O)[C@@H](Cc2ccc(O)cc2)NC(=O)CSC[C@@H](C(=O)NCC(N)=O)NC(=O)[C@H](C)NC1=O [D4A] ({CH2CO}-[dY]FYYADDRVVYRVACG-NH2; thioether N-15)
3,complete loss of the activity,"CC(C)[C@@H]1NC(=O)[C@H](CCCNC(=N)N)NC(=O)[C@H](Cc2ccc(O)cc2)NC(=O)[C@H](C(C)C)NC(=O)[C@H](C(C)C)NC(=O)[C@H](CCCNC(=N)N)NC(=O)[C@H](CC(=O)O)NC(=O)[C@H](CC(=O)O)NC(=O)CNC(=O)[C@H](Cc2ccc(O)cc2)NC(=O)[C@H](Cc2ccc(O)cc2)NC(=O)[C@H](Cc2ccccc2)NC(=O)[C@@H](Cc2ccc(O)cc2)NC(=O)CSC[C@@H](C(=O)NCC(N)=O)NC(=O)C(c2ccccc2)NC1=O (stereo partly drawn) [D4α, ^AcyFYYGDDRVVYRVXCG-NH2] ({CH2CO}-[dY]FYYGDDRVVYRV[ξPhg]CG-NH2; thioether N-15)"

# Same assay, conditions: mutant vs parent L2β, D3β or D4β
row,fold increase of IC50 compared to the parent peptide,Compound
1,2.2 fold,CC(C)[C@@H]1NC(=O)[C@H](CCCNC(=N)N)NC(=O)[C@H](Cc2ccc(O)cc2)NC(=O)[C@H](C(C)C)NC(=O)[C@H](C(C)C)NC(=O)[C@H](CCCNC(=N)N)NC(=O)[C@H](CC(=O)O)NC(=O)[C@H](CC(=O)O)NC(=O)CCNC(=O)[C@H](Cc2ccc(O)cc2)NC(=O)[C@H](Cc2ccc(O)cc2)NC(=O)[C@H](Cc2ccccc2)NC(=O)[C@@H](Cc2ccc(O)cc2)NC(=O)CSC[C@@H](C(=O)NCC(N)=O)NC(=O)CCNC1=O [D4βG] ({CH2CO}-[dY]FYY[βAla]DDRVVYRV[βAla]CG-NH2; thioether N-15)
2,460 fold,"CC(C)C[C@@H]1NC(=O)CC(c2ccccc2)NC(=O)[C@H](CC(C)C)NC(=O)[C@H](Cc2ccc(O)cc2)NC(=O)CSC[C@@H](C(=O)NCC(N)=O)NC(=O)[C@H](Cc2ccc(O)cc2)NC(=O)[C@H](CC(C)C)NC(=O)[C@H](Cc2ccc(O)cc2)NC(=O)[C@H](CCCNC(=N)N)NC(=O)[C@H](CC(N)=O)NC(=O)[C@@H]2CCCN2C(=O)CC(c2ccccc2)NC(=O)[C@H](CCCNC(=N)N)NC(=O)[C@H](CCCNC(=N)N)NC(=O)C(c2ccccc2)NC(=O)[C@H](Cc2ccc(O)cc2)NC1=O (stereo partly drawn) [L2α.2, ^AcYL^βXLYXRR^βXPNRYLYCG-NH2] ({CH2CO}-YL[ξβ3hPhg]LY[ξPhg]RR[ξβ3hPhg]PNRYLYCG-NH2; thioether N-16)"
3,1270 fold,"CC(C)C[C@@H]1NC(=O)CC(c2ccccc2)NC(=O)[C@H](CC(C)C)NC(=O)[C@H](Cc2ccc(O)cc2)NC(=O)CSC[C@@H](C(=O)NCC(N)=O)NC(=O)[C@H](Cc2ccc(O)cc2)NC(=O)[C@H](CC(C)C)NC(=O)[C@H](Cc2ccc(O)cc2)NC(=O)[C@H](CCCNC(=N)N)NC(=O)[C@H](CC(N)=O)NC(=O)[C@@H]2CCCN2C(=O)CC(c2ccccc2)NC(=O)[C@H](CCCNC(=N)N)NC(=O)[C@H](CCCNC(=N)N)NC(=O)CCNC(=O)[C@H](Cc2ccc(O)cc2)NC1=O (stereo partly drawn) [L2βG.2, ^AcYL^βXLY^βGRR^βXPNRYLYCG-NH2] ({CH2CO}-YL[ξβ3hPhg]LY[βAla]RR[ξβ3hPhg]PNRYLYCG-NH2; thioether N-16)"

# Test system: not listed separately
# Assay: Serum stability assay
# Format: in vitro ADME
# Conditions: human serum, 37 °C; mutant vs parent L2β or D4β
# How it was run: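 Test peptides (parents plus Ala, backbone-shortening and sidechain-deletion mutants) incubated in human serum at 37 °C for up to 72 h. Percentage of remaining peptide over time estimated by LC/MS, and half-life (t1/2) derived from the decay.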
row,Compound,fold lower t1/2 than the parent peptide
1,CC(C)[C@@H]1NC(=O)[C@H](CCCNC(=N)N)NC(=O)[C@H](Cc2ccc(O)cc2)NC(=O)[C@H](C(C)C)NC(=O)[C@H](C(C)C)NC(=O)[C@H](CCCNC(=N)N)NC(=O)[C@H](CC(=O)O)NC(=O)[C@H](CC(=O)O)NC(=O)[C@H](C)NC(=O)[C@H](Cc2ccc(O)cc2)NC(=O)[C@H](Cc2ccc(O)cc2)NC(=O)[C@H](Cc2ccccc2)NC(=O)[C@@H](Cc2ccc(O)cc2)NC(=O)CSC[C@@H](C(=O)NCC(N)=O)NC(=O)CC(c2ccccc2)NC1=O (stereo partly drawn) [D4A.1] ({CH2CO}-[dY]FYYADDRVVYRV[ξβ3hPhg]CG-NH2; thioether N-15),26 fold
2,CC(C)[C@@H]1NC(=O)[C@H](CCCNC(=N)N)NC(=O)[C@H](Cc2ccc(O)cc2)NC(=O)[C@H](C(C)C)NC(=O)[C@H](C(C)C)NC(=O)[C@H](CCCNC(=N)N)NC(=O)[C@H](CC(=O)O)NC(=O)[C@H](CC(=O)O)NC(=O)CCNC(=O)[C@H](Cc2ccc(O)cc2)NC(=O)[C@H](Cc2ccc(O)cc2)NC(=O)[C@H](Cc2ccccc2)NC(=O)[C@@H](Cc2ccc(O)cc2)NC(=O)CSC[C@@H](C(=O)NCC(N)=O)NC(=O)[C@H](C)NC1=O [D4A.2] ({CH2CO}-[dY]FYY[βAla]DDRVVYRVACG-NH2; thioether N-15),2.6 fold
3,CC(C)[C@@H]1NC(=O)[C@H](CCCNC(=N)N)NC(=O)[C@H](Cc2ccc(O)cc2)NC(=O)[C@H](C(C)C)NC(=O)[C@H](C(C)C)NC(=O)[C@H](CCCNC(=N)N)NC(=O)[C@H](CC(=O)O)NC(=O)[C@H](CC(=O)O)NC(=O)CNC(=O)[C@H](Cc2ccc(O)cc2)NC(=O)[C@H](Cc2ccc(O)cc2)NC(=O)[C@H](Cc2ccccc2)NC(=O)[C@@H](Cc2ccc(O)cc2)NC(=O)CSC[C@@H](C(=O)NCC(N)=O)NC(=O)CC(c2ccccc2)NC1=O (stereo partly drawn) [D4α.1] ({CH2CO}-[dY]FYYGDDRVVYRV[ξβ3hPhg]CG-NH2; thioether N-15),2 fold
4,CC(C)C[C@@H]1NC(=O)[C@H](C)NC(=O)[C@H](CC(C)C)NC(=O)[C@H](Cc2ccc(O)cc2)NC(=O)CSC[C@@H](C(=O)NCC(N)=O)NC(=O)[C@H](Cc2ccc(O)cc2)NC(=O)[C@H](CC(C)C)NC(=O)[C@H](Cc2ccc(O)cc2)NC(=O)[C@H](CCCNC(=N)N)NC(=O)[C@H](CC(N)=O)NC(=O)[C@@H]2CCCN2C(=O)[C@H](C)NC(=O)[C@H](CCCNC(=N)N)NC(=O)[C@H](CCCNC(=N)N)NC(=O)[C@H](C)NC(=O)[C@H](Cc2ccc(O)cc2)NC1=O [L2A] ({CH2CO}-YLALYARRAPNRYLYCG-NH2; thioether N-16),approximately 10 fold
